In article PMC3475454 (Bioscience Reports, 2012):
Blank lines part the entries; values can stand above or below the molecule they belong to.

Tests used:
Ultra-Glo luciferase = molecular target: T1, Ultra-Glo luciferase (Photuris pensylvanica, UniProt Q27757); conditions: ref Promega Corporation web page; cited from earlier work
T1 sequence (Q27757 1-545): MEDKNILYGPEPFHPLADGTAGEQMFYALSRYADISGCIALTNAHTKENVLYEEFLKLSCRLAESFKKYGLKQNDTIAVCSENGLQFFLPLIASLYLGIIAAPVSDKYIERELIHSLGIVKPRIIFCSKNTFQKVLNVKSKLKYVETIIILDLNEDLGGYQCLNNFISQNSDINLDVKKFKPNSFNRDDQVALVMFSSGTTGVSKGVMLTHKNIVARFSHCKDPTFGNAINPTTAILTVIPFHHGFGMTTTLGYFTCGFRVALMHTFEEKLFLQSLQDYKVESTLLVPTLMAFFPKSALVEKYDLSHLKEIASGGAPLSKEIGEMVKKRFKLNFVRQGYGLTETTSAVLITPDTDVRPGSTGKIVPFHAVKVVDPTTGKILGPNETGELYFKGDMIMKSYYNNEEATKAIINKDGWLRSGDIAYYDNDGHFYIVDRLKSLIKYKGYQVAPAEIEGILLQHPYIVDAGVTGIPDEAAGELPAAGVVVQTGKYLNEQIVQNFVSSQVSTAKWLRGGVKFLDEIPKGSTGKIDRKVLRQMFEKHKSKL

firefly luciferase [1] = conditions: cited from earlier work
firefly luciferase [2] = molecular target: T2, firefly luciferase (Photinus pyralis, UniProt P08659); experiment: Firefly luciferase reporter; format: cell-based; conditions: 20 μM; for Firefly luciferase inhibition in cells: stably transfected cell lines
T2 sequence (P08659 whole entry): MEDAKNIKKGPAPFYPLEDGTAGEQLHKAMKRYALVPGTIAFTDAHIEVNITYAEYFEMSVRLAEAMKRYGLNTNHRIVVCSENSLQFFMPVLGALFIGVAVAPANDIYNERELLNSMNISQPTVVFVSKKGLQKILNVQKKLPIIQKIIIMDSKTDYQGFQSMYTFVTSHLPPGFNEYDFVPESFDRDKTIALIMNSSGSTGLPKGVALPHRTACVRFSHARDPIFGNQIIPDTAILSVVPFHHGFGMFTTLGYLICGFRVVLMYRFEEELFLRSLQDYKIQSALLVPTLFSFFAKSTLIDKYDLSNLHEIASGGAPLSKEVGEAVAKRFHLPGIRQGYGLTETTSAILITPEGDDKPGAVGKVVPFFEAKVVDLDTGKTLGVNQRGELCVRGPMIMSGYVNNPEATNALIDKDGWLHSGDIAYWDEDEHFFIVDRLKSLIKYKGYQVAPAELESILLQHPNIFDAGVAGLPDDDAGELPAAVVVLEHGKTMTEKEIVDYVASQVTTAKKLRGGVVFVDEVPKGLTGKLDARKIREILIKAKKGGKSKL
How it was run: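 Stably STF-transfected 70.4- and 55.1c-derived mouse hepatoma clones, with G418 removed at plating, were exposed in culture to 20 μM test compound (0.1% DMSO) for 1 h or 24 h. Cells were lysed in passive lysis buffer. Signal was normalised to Alamar Blue vitality and expressed as % untreated; n=3 and 4.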

firefly luciferase [3] = molecular target: T2, firefly luciferase; experiment: Monitoring of firefly luciferase in living cells with D-luciferin-ethylester; format: cell-based; conditions: 20 μM, 30 min pre-incubation, 70.4 K15 and 55.1c K65 cells
How it was run: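 Living 70.4 K15 and 55.1c K65 cells stably expressing firefly luciferase were pre-incubated for 30 min in medium with 20 μM test compound (37°C, 5% CO2) and then washed with PBS. After 5 min, signal was read on a plate reader over 4 min or on a CCD camera over 8 min; n=4.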

[4] = system: β-catenin target genes Axin2 and Gpr49; experiment: Real-time RT-PCR of β-catenin target genes; format: cell-based, mouse; conditions: 20 μM, 24 h
Gaussia luciferase = Gaussia luciferase activity assay in cell culture supernatant; format: biochemical; conditions: 20 μM, Hepa1c1c7, 70.4 and 55.1c cells
How it was run: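 Hepa1c1c7, 70.4 and 55.1c cells were transfected by Lipofectamine 2000 with an AP-1-responsive Gaussia luciferase vector. After 24 h, culture supernatant was taken. 20 μM test compound (1% v/v of 2 mM DMSO solution) was added 5 min before reading. Luminescence was read for 10 s; n=3 and 4.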

firefly luciferase [5] = molecular target: T2, firefly luciferase; experiment: Inhibition of pure commercially available firefly luciferase; format: biochemical; conditions: 10 μM, different enzyme concentrations
How it was run: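 Purified commercial firefly luciferase was prepared as a stock of 1 mg/ml in luciferase assay buffer lacking ATP and D-luciferin, supplemented with 0.1% BSA. Several enzyme concentrations were assayed with 10 μM test compound. Values are means of two experiments.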

firefly luciferase [6] = molecular target: T2, firefly luciferase; experiment: Firefly luciferase activity assay in cell lysates, compound added to lysate; format: biochemical; conditions: for IC50: IC50 for firefly luciferase inhibition
Renilla luciferase = Renilla luciferase (Renilla reniformis, UniProt P27652); experiment: Renilla luciferase activity assay in cell lysates; format: biochemical; conditions: 20 μM added to lysates of Hepa1c1c7, 70.4 and 55.1c cells
Chain of Renilla luciferase (P27652 whole entry): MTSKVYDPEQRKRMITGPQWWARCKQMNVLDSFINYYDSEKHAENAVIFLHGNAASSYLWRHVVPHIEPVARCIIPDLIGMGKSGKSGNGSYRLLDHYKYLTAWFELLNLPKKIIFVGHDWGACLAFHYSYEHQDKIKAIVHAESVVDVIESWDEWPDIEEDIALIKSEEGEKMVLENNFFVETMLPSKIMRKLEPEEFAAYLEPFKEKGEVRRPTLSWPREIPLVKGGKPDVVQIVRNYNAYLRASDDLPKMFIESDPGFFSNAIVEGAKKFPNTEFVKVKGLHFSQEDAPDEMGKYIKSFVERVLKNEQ
How it was run: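 Hepa1c1c7, 70.4 and 55.1c cells were transfected with CMV-driven Renilla luciferase plasmid. After 24 h, cells were lysed in passive lysis buffer. 20 μM test compound (1% v/v of 2 mM DMSO stock) was added to the lysate 5 min before reading. Luminescence was read for 10 s; n=3 and 4.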

Firefly luciferase inhibition in cells (firefly luciferase [2]; 1 h incubation): weaker | Firefly luciferase inhibition in cells (firefly luciferase [2]; 24 h incubation): disappeared in all cell lines
Compound: Oc1ccc(/C=C/c2cc(O)cc(O)c2)cc1 [Resveratrol, 3,5,4′-trihydroxy-trans-stilbene]
Resistance of Ultra-Glo luciferase against inhibition (Ultra-Glo luciferase): more resistant | Mechanism of inhibition with respect to ATP and D-luciferin (firefly luciferase [1]): non-competitive

Compound: Cc1cccc(/C=C/c2ccccc2)n1 [SIB-1893]
Efficacy of firefly luciferase inhibition (firefly luciferase [1]; compared with NFκBAI4): somewhat lower efficacy

Firefly luciferase activity in living cells (firefly luciferase [3]): effectively inhibits | Inhibition of pure firefly luciferase (firefly luciferase [5]): also inhibited | Decay of the luminescence signal (firefly luciferase [6]; 1 μM, coenzyme A-free buffer, 9 min, compared with untreated lysate): somewhat less pronounced | Quenching of remnant firefly signal by Renilla buffer (firefly luciferase [6]; 20 μM added to Renilla buffer): further improved | Inhibition of firefly luciferase signals (firefly luciferase [6]; 20 μM added to lysates of untreated transiently transfected Hepa1c1c7, 70.4 and 55.1c cells): strongly inhibited | IC50 (firefly luciferase [6]; lysate of 55.1cSTF K53 cells): 950 nM | IC50 (firefly luciferase [6]; lysate of 55.1cSTF K65 cells): 1420 nM | IC50 (firefly luciferase [6]; lysate of 70.4STF K15 cells): 850 nM | IC50 (firefly luciferase [6]; lysate of 70.4STF K31 cells): 880 nM | IC50 (firefly luciferase [6]; reaction buffer without coenzyme A, results not shown): ~1000 nM | Mechanism of inhibition with respect to ATP and D-luciferin (firefly luciferase [6]; varied ATP and D-luciferin, mixed hyperbolic fit): non-competitive | Duration of firefly luciferase inhibition in living cells (firefly luciferase [2]): > 24 h | Firefly luciferase inhibition in cells (firefly luciferase [2]; 1 h incubation): strongly inhibited | Luminescence of STF firefly luciferase reporter (firefly luciferase [2]; 24 h, transiently transfected Hepa1c1c7, 70.4 and 55.1c cells): strong decrease of luminescence | Firefly luciferase inhibition in cells (firefly luciferase [2]; 24 h incubation): still pronounced | Effect on Renilla luciferase (Renilla luciferase): not affected
Compound: COc1ccc(/C=C/c2ccccc2F)cc1 [NFκBAI4, (E)-2-fluoro-4′-methoxystilbene]
mRNA levels of Axin2 and Gpr49 [4]: not accompanied by a decrease in mRNA levels | Effect on Gaussia luciferase (Gaussia luciferase): not affected | Firefly luciferase inhibition in cells (firefly luciferase [2]; 48 h incubation): still visible in 70.4-derived, but not in 55.1c-derived, cell lines
